Experimental data from ChEMBL document CHEMBL1131423, “N-(2-Benzoylphenyl)-L-tyrosine PPARgamma agonists. 2. Structure-activity relationship and optimization of the phenyl alkyl ether moiety” (J Med Chem, 1998).
pEC50, pKi: −log10 of the molar value. Converted amounts (≈) assume the structure as drawn. One block for each molecule: values may come before it.

Key:
[1] = Solubility determined by equilibrating an excess of solid material in 500 microL of pH 7.4 phosphate buffer; format: physicochemical; settings: read-out: S
How it was run: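 Samples are filtered (0.22 µm) and diluted in water/acetonitrile 60:40. The dissolved concentration is measured by reversed-phase HPLC on a phenyl column with 0.05% TFA water/acetonitrile (60:40), 1 mL/min, and UV detection at each compound's maximum. Results are in mg/mL.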

[2] = target: T1, Peroxisome proliferator-activated receptor alpha (Homo sapiens, UniProt Q07869); assay: Tested in vitro for inhibiting the 50% binding of Peroxisome proliferator activated receptor alpha
T1 sequence (Q07869 whole entry): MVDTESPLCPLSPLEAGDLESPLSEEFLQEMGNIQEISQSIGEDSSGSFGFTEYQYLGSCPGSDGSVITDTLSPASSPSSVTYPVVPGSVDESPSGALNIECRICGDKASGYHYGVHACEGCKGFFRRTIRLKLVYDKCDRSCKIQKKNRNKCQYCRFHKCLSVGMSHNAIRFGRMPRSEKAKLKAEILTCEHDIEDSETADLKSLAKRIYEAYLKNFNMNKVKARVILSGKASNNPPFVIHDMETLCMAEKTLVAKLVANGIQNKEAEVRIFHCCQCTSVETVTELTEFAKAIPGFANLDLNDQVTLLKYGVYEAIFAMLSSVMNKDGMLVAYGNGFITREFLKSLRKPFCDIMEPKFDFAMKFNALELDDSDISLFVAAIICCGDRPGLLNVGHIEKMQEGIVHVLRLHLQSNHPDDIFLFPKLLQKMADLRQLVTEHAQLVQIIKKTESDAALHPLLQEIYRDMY

[3] = target: T1, Peroxisome proliferator-activated receptor alpha; assay: In vitro transactivation of Peroxisome proliferator activated receptor alpha.; format: functional
[4] = target: T2, Peroxisome proliferator-activated receptor gamma (Homo sapiens, UniProt P37231); assay: Inhibition by 50% of in vitro binding to Peroxisome proliferator activated receptor gamma
T2 sequence (P37231 whole entry): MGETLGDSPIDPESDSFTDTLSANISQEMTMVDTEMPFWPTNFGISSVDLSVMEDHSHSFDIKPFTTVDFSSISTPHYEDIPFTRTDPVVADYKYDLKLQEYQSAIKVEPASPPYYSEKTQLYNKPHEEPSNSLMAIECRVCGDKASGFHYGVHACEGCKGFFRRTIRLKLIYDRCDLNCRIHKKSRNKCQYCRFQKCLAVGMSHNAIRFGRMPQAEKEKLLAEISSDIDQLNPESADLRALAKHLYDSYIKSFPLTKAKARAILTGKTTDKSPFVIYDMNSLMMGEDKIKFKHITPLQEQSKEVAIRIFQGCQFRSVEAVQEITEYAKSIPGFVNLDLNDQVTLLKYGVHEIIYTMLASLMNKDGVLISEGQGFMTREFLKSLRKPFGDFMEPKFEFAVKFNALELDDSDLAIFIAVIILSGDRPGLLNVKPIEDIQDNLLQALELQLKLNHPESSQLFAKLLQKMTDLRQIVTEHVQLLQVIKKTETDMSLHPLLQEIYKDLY

[5] = target: T2, Peroxisome proliferator-activated receptor gamma; assay: Tested functionally in vitro for inducing 50% of the maximum alkaline phosphate activity (Transactivation) against Peroxisome proliferator activated receptor gamma; format: functional
[6] = target: T2, Peroxisome proliferator-activated receptor gamma; assay: Compound was tested functionally in vitro for inducing 50% of the maximum alkaline phosphate activity (Transactivation) against Peroxisome proliferator activated receptor gamma; format: functional
[7] = target: T1, Peroxisome proliferator-activated receptor alpha; assay: Compound was tested in vitro for inhibiting the 50% binding of Peroxisome proliferator activated receptor alpha; format: functional
[8] = target: T2, Peroxisome proliferator-activated receptor gamma; assay: Compound was tested in vitro for inhibiting the 50% binding of Peroxisome proliferator activated receptor gamma; IA = Inactive
How it was run: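 Competitive radioligand binding to PPARγ with [3H]BRL 49653 as the radioligand. […] It is converted to an apparent Ki by Ki = IC50/(1 + [L]/Kd), and results are given as pKi.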

solubility thermodynamic [1]: 4 µg/mL (≈ 7.33 µM)
pKi [2]: 6.76
pEC50 [3]: 6.18
Structure (SMILES): Cc1cc(-c2ccccc2)nn1CCOc1ccc(C[C@H](Nc2ccccc2C(=O)c2ccccc2)C(=O)O)cc1

pKi [4]: 8.58
pKi [2]: 5.60
pEC50 [3]: < 5.00
pEC50 [5]: 7.63
Structure (SMILES): Cc1sc(N2CCN(S(C)(=O)=O)CC2)nc1CCOc1ccc(C[C@H](Nc2ccccc2C(=O)c2ccccc2)C(=O)O)cc1

pEC50 [6]: 6.72
pKi [7]: 5.85
Structure (SMILES): O=C(c1ccccc1)c1ccccc1N[C@@H](Cc1ccc(OCCOc2ccc(SCl)cc2)cc1)C(=O)O

pKi [8]: 5.93
Structure (SMILES): O=C(c1ccccc1)c1ccccc1N[C@@H](Cc1ccc(OCC2COCCOCCOCCO2)cc1)C(=O)O (stereo not given in full)
